ChEMBL document CHEMBL1146887 (J Med Chem, 2006)
pIC50: −log10 of the molar value. Activity calls are given as the source filed them. The rule behind the calls is not given here. Where a SMILES comes first, the peptide text is derived from it. [ ]: non-standard residue; d: D form. The star is where a group is joined. Tyr(Nα,Nα-allyl2) = C=CCN(CC=C)[C@@H](Cc1ccc(O)cc1)C(=O)*; Aib = CC(C)(N)C(=O)O

How the values were obtained:
[1] = target: Opioid receptors; mu & delta (Homo sapiens) (UniProt P41143+P35372); assay: Selectivity for human cloned delta opioid receptor over mu opioid receptor; assay type: protein assay
Opioid receptors; mu & delta (Homo sapiens), sequence (P35372 whole entry, looked up): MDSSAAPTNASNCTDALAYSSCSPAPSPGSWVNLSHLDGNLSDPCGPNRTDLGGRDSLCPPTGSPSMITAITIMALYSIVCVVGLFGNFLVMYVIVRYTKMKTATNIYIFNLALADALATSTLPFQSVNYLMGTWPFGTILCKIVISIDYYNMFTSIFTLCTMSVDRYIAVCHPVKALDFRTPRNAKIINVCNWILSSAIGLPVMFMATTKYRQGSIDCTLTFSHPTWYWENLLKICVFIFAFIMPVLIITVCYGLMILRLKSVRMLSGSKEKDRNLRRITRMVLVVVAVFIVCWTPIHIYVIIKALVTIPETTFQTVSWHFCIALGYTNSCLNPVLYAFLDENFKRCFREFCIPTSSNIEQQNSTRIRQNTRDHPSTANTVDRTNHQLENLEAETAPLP
Opioid receptors; mu & delta (Homo sapiens), sequence (P41143 whole entry, looked up): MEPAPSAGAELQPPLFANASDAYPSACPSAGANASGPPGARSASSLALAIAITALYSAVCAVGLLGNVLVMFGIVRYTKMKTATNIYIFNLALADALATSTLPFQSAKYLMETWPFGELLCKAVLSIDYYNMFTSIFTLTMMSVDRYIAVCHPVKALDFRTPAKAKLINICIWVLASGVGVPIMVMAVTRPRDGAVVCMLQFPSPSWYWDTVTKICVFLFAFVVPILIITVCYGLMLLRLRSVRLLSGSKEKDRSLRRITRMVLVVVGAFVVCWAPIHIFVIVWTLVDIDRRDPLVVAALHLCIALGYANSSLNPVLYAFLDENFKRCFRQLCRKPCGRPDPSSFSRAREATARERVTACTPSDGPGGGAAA
In short: (§1)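 Ratios of Ke values from [³⁵S]GTPγS antagonism assays at cloned human µ, δ and κ receptors in CHO membranes, each run with 10 µM GDP final against DAMGO, DPDPE or U69593 agonist curves.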

[2] = target: T1, Delta-type opioid receptor (Homo sapiens, UniProt P41143); assay: Agonist activity at delta opioid receptor at 31.6 uM; assay type: functional
T1 sequence (P41143 whole entry): as the sequence (P41143 whole entry, looked up) above

[3] = target: Kappa-type opioid receptor (Homo sapiens) (UniProt P41145); assay: Antagonist activity at human cloned kappa opioid receptor expressed in CHO cells assessed as inhibition of U69593-stimulated [35S]GTPgammaS binding in presence of 10 uM GDP; assay type: functional, cell-based
Kappa-type opioid receptor (Homo sapiens), sequence (P41145 whole entry): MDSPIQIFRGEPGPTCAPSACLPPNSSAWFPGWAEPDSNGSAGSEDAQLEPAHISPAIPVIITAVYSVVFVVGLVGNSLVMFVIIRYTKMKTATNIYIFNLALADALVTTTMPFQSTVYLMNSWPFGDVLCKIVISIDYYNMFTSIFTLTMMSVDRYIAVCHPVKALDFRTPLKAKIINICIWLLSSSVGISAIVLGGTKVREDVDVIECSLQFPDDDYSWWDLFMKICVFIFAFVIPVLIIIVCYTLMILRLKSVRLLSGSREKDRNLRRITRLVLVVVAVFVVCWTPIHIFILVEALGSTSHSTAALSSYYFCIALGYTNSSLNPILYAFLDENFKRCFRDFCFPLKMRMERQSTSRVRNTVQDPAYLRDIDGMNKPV
In short: (§2)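 Membranes of CHO cells expressing cloned human receptor (0.4-0.6 pmol/mg), 20-40 µg protein, with 0.5 nM [³⁵S]GTPγS, 10 µM GDP final, 1% DMSO, in 20 mM Hepes pH 7.4, 100 mM NaCl, 10 mM MgCl₂; 1 h room temperature. Agonist curves (seven concentrations, 0.32-32 000 nM) ± one test concentration (µ 3-300, δ 1-50, κ 50-300 nM). Filtration over GF/B, scintillation counting; Ke as mean ± SE, ≥3 experiments.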

[4] = target: Kappa-type opioid receptor (Homo sapiens) (UniProt P41145); assay: Intrinsic activity at kappa opioid receptor in presence of 1 uM GDP; assay type: functional
[5] = target: T1, Delta-type opioid receptor; assay: Inverse agonist activity at human cloned delta opioid receptor expressed in CHO cells assessed as […] [35S]GTP-gamma-S binding in presence of 1 uM GDP relative to control; assay type: functional, cell-based; design: scale not given: the % may be the effect or the level left
[6] = target: Mu-type opioid receptor (Homo sapiens) (UniProt P35372); assay: Antagonist activity at human cloned mu opioid receptor expressed in CHO cells assessed as inhibition of DAMGO-stimulated [35S]GTP-gamma-S binding in presence of 10 uM GDP; assay type: functional, cell-based; in short: as §2
Mu-type opioid receptor (Homo sapiens), sequence (P35372 whole entry): as the sequence (P35372 whole entry, looked up) above

[7] = target: T1, Delta-type opioid receptor; assay: Inverse agonist activity at human cloned delta opioid receptor expressed in CHO cells assessed as […] [35S]GTP-gamma-S binding in presence of 1 uM GDP; assay type: functional, cell-based
[8] = target: Mu-type opioid receptor (Homo sapiens) (UniProt P35372); assay: Intrinsic activity at mu opioid receptor in presence of 1 uM GDP; assay type: functional
[9] = target: Opioid receptors; delta & kappa (Homo sapiens) (UniProt P41145+P41143); assay: Selectivity for human cloned delta opioid receptor over kappa opioid receptor; assay type: protein assay; in short: as §1
Opioid receptors; delta & kappa (Homo sapiens), sequence (P41143 whole entry, looked up): as the sequence (P41143 whole entry, looked up) above
Opioid receptors; delta & kappa (Homo sapiens), sequence (P41145 whole entry, looked up): as the sequence (P41145 whole entry) above

[10] = target: T1, Delta-type opioid receptor; assay: Antagonist activity at human cloned delta opioid receptor expressed in CHO cells assessed as inhibition of DPDPE-stimulated [35S]GTP-gamma-S binding in presence of 10 uM GDP; assay type: functional, cell-based; in short: as §2

Compound | Ratio Ke [1] | Activity [2] | Ke [3] [nM] | Activity [4] | Activity [5] [%] | Ke [6] [nM] | pIC50 [7] | Activity [8] | Ratio Ke [9] | Ke [10] [nM]
C[C@H]1CN(C)[C@@H]2C[C@@H](NC(=O)C3(c4ccccc4)CCCC3)C[C@@]1(c1cccc(O)c1)C2 | 0.6 | inactive | 61 | inactive | 79 | 43.2 | 7.02 | inactive | 0.8 | 76.8
C[C@H]1CN(CCOc2ccccc2)[C@@H]2C[C@@H](NC(=O)C(C)(C)c3ccccc3)C[C@@]1(c1cccc(O)c1)C2 | 13 | inactive | 96.3 | inactive | 83 | 11.4 | 8.85 | inactive | 111 | 0.87
C[C@H]1CN(CCCc2ccccc2)[C@@H]2C[C@@H](NC(=O)C3(c4ccccc4)CCCCC3)C[C@@]1(c1cccc(O)c1)C2 | 67 | inactive | 10.2 | inactive | 65 | 22.8 | 9.17 | inactive | 30 | 0.34
C[C@H]1CN(CCCc2ccccc2)[C@@H]2C[C@@H](NC(=O)C3(c4ccc5ccccc5c4)CCCC3)C[C@@]1(c1cccc(O)c1)C2 | 47 | inactive | 56.1 | inactive | 69 | 35 | 8.11 | inactive | 75 | 0.75
C[C@H]1CN(C/C=C/c2ccccc2)[C@@H]2C[C@@H](NC(=O)C(C)(C)c3ccccc3)C[C@@]1(c1cccc(O)c1)C2 | 2.4 | inactive | 15.8 | inactive | 78 | 1.9 | 9.14 | inactive | 20 | 0.81
C[C@H]1CN(CCCc2ccccc2)[C@@H]2C[C@@H](NC(=O)C3(c4ccsc4)CCCC3)C[C@@]1(c1cccc(O)c1)C2 | 8.8 | inactive | 7.77 | inactive | 86 | 2.07 | 9.35 | inactive | 33 | 0.24
Cc1ccccc1/C=C/CN1C[C@H](C)[C@@]2(c3cccc(O)c3)C[C@H](NC(=O)C(C)(C)c3ccccc3)C[C@@H]1C2 | 2.2 | inactive | 6.7 | inactive | 70 | 1.02 | 9.92 | inactive | 14 | 0.47
CCC(CC)(C(=O)N[C@@H]1C[C@@H]2C[C@](c3cccc(O)c3)(C1)[C@@H](C)CN2CCCc1ccccc1)c1ccccc1 | 59 | inactive | 14.6 | inactive | 61 | 11.7 | 8.74 | inactive | 74 | 0.2
C[C@H]1CN(CCCc2ccccc2)[C@@H]2C[C@@H](NC(=O)C3(c4cccc5ccccc45)CCCC3)C[C@@]1(c1cccc(O)c1)C2 | 19 | inactive | 43.6 | inactive | 46 | 27.2 | 7.80 | inactive | 31 | 1.42
Oc1ccc2c3c1O[C@H]1c4[nH]c5ccccc5c4C[C@@]4(O)[C@@H](C2)N(CC2CC2)CC[C@]314 | 157 | inactive | – | inactive | – | – | – | inactive | 77 | –
C[C@H]1CN(CCCc2ccccc2)[C@@H]2C[C@@H](NC(=O)C3(c4ccccc4)CCCCCC3)C[C@@]1(c1cccc(O)c1)C2 | 93 | inactive | 17.5 | inactive | 70 | 24.4 | 9.41 | inactive | 67 | 0.26
C[C@H]1CN(CCCc2ccccc2)[C@@H]2C[C@@H](NC(=O)C(C)(C)c3ccccc3)C[C@@]1(c1cccc(O)c1)C2 | 103 | inactive | 13.2 | inactive | 64 | 10.3 | 9.40 | inactive | 132 | 0.1
C[C@H]1CN(CCCc2ccccc2)[C@@H]2C[C@@H](NC(=O)C3(c4cccs4)CCCC3)C[C@@]1(c1cccc(O)c1)C2 | 7.1 | inactive | 24 | inactive | 54 | 2.19 | 9.10 | inactive | 77 | 0.31
COc1ccc(C2(C(=O)N[C@@H]3C[C@@H]4C[C@](c5cccc(O)c5)(C3)[C@@H](C)CN4CCCc3ccccc3)CCCC2)cc1 | 18 | inactive | 2.43 | inactive | 72 | 12 | 9.32 | inactive | 3.6 | 0.67
C[C@@H](C(=O)N[C@@H]1C[C@@H]2C[C@](c3cccc(O)c3)(C1)[C@@H](C)CN2CCCc1ccccc1)c1ccccc1 | 69 | inactive | 8.1 | inactive | 78 | 9.6 | 9.82 | inactive | 58 | 0.14
C=CCN(CC=C)[C@@H](Cc1ccc(O)cc1)C(=O)NC(C)(C)C(=O)NC(C)(C)C(=O)N[C@@H](Cc1ccccc1)C(=O)N[C@@H](CC(C)C)C(=O)O ({Tyr(Nα,Nα-allyl2)}-[Aib][Aib]FL-OH) | 5.3 | inactive | – | inactive | 75 | – | 7.08 | inactive | 43 | –
CC1CN(CCCc2ccccc2)[C@@H]2C[C@@H](NC(=O)C3(c4ccccc4)CCCC3)C[C@@]1(c1cccc(O)c1)C2 (single isomer, unassigned; (+)) | 58 | inactive | 17.9 | inactive | 70 | 8.7 | 8.74 | inactive | 119 | 0.15
Cc1ccccc1/C=C/CN1C[C@H](C)[C@@]2(c3cccc(O)c3)C[C@H](NC(=O)C3(c4ccccc4)CCCC3)C[C@@H]1C2 | 7.6 | inactive | 5.6 | inactive | 70 | 2.51 | 9.30 | inactive | 22 | 0.33
C[C@H]1CN(CCCc2ccccc2)[C@@H]2C[C@@H](NC(=O)C3(c4ccc(F)cc4)CCCC3)C[C@@]1(c1cccc(O)c1)C2 | 35 | inactive | 4.5 | inactive | 72 | 9.1 | 9.35 | inactive | 17 | 0.26
C[C@H]1CN(CCCc2ccccc2)[C@@H]2C[C@@H](NC(=O)C3(c4ccccc4)CCC3)C[C@@]1(c1cccc(O)c1)C2 | 62 | inactive | 16 | inactive | 65 | 10.6 | 9.38 | inactive | 94 | 0.17
